Laboratory results from ChEMBL document CHEMBL1140385, “Synthesis and antibacterial activity of 3-substituted-6-(3-ethyl-4-methylanilino)uracils” (J Med Chem, 2005).
Values after ≈ are worked out from the molar mass of the structure shown.

Key:
Enterococcus faecalis = assay: In vitro minimum inhibitory concentration against Enterococcus faecalis upon incubation at 37 degree C for 16 to 24 hr by dissolving in DMSO (1%); format: functional
Method in brief: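 Log-phase E. faecalis was grown in brain-heart infusion broth and seeded at (3-7) × 10^5 CFU/mL. Duplicate 2-fold dilutions ran from 20 to 1.25 µg/mL, final 1% DMSO. After 16-24 h at 37 °C with shaking, OD600 was read.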

Enterococcus faecium [1] = assay: In vitro minimum inhibitory concentration against Vancomycin resistant Enterococci faecium upon incubation at 37 degree C for 16 to 24 hr by dissolving in DMSO (1%); format: functional
Method in brief: (§1)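 Broth microdilution (modified NCCLS M7-A4). Enterococci grown to log phase in brain-heart infusion broth, seeded at (3-7) × 10⁵ CFU/mL. Compounds 2-fold diluted from DMSO stocks, 20 to 1.25 µg/mL, final 1% DMSO, in duplicate. Incubated 37 °C, 16-24 h, with shaking. OD600 read.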

Staphylococcus aureus [2] = assay: In vitro minimum inhibitory concentration against Staphylococcus aureus (Smith) upon incubation at 37 degree C for 16 to 24 hr by dissolving in DMSO (1%); format: functional
Staphylococcus aureus [3] = assay: In vitro minimum inhibitory concentration against Methicillin-resistant Staphylococcus aureus upon incubation at 37 degree C for 16 to 24 hr by dissolving in DMSO (1%); format: functional
Method in brief: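 Broth microdilution (modified NCCLS M7-A4). Staphylococci grown to log phase in Luria broth, seeded at (3-7) × 10⁵ CFU/mL. Compounds 2-fold diluted from DMSO stocks, 20 to 1.25 µg/mL, final 1% DMSO, in duplicate. Incubated 37 °C, 16-24 h, with shaking. OD600 read.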

Enterococcus faecium [4] = assay: In vitro minimum inhibitory concentration against Enterococcus fecium upon incubation at 37 degree C for 16 to 24 hr by dissolving in DMSO (1%); format: functional; method in brief: as §1
[5] = molecular target: DNA polymerase III PolC-type (Bacillus subtilis (strain 168), UniProt P13267); assay: Inhibitory concentration against Bacillus subtilis DNA polymerase IIIC using [3H]dTMP 250 pM (30 degree C for 10 min)
Sequence of DNA polymerase III PolC-type (P13267 whole entry, the tested form may be a part): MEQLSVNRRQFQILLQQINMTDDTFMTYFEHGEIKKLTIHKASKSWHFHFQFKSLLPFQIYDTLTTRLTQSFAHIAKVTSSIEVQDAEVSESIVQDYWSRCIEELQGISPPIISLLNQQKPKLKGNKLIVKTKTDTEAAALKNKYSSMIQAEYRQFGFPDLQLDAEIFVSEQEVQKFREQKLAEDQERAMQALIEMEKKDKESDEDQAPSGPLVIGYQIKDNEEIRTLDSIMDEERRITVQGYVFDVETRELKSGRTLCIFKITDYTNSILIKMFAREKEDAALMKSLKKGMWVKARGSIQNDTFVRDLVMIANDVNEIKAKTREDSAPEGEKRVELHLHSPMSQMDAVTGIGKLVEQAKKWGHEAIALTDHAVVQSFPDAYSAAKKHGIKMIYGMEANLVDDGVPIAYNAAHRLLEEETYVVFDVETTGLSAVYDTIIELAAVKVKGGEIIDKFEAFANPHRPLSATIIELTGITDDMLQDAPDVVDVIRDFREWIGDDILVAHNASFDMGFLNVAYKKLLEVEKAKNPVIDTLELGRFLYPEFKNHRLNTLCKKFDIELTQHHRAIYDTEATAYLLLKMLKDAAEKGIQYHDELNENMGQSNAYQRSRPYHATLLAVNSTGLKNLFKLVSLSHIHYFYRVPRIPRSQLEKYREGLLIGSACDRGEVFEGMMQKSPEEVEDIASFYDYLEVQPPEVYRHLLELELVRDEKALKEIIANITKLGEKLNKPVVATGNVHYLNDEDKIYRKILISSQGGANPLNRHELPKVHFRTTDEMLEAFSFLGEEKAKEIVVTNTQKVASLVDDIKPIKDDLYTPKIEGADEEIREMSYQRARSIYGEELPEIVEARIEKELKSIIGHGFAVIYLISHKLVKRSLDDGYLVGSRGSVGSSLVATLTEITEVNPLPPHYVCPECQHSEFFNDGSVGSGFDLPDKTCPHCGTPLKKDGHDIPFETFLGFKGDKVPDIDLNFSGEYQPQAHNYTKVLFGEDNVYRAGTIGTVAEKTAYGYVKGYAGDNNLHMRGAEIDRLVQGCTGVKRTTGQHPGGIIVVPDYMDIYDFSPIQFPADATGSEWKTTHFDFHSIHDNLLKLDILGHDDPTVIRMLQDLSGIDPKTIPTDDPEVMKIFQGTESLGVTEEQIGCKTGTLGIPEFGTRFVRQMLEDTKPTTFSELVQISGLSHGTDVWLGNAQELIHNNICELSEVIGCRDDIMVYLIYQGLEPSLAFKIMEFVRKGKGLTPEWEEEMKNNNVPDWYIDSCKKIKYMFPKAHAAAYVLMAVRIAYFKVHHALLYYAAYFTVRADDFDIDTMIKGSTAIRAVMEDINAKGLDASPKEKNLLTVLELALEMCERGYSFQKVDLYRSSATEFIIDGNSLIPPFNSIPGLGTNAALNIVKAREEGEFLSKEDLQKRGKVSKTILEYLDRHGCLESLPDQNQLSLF
Method in brief: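 Homogeneous recombinant B. subtilis pol IIIC, 0.025-0.06 units, acted on activated calf thymus DNA with Mg2+, DTT, glycerol, dATP, dCTP, dTTP and [3H]dTTP, without dGTP. Compounds were serially diluted from DMSO. Reactions ran 10 min at 30 °C, were stopped with TCA-pyrophosphate, and the filter-collected precipitate was scintillation counted. Apparent Ki was read directly from this truncated assay; average standard deviation ±44%.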

Staphylococcus aureus [6] = assay: In vitro minimum inhibitory concentration against Staphylococcus aureus upon incubation at 37 degree C for 16 to 24 hr by dissolving in DMSO (1%); format: functional
Bacillus subtilis = assay: In vitro minimum inhibitory concentration against Bacillus subtilis upon incubation at 37 degree C for 16 to 24 h; format: functional
Staphylococcus aureus [7] = assay: Serum effect on MIC against Staphylococcus aureus (Smith) as ratio of MIC value in presence and absence of 50% fetal calf serum; format: functional
Method in brief: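 Broth microdilution MIC was repeated with 50% fetal calf serum added to the growth medium (LB for S. aureus, brain-heart infusion broth for E. faecalis). The inoculum was (3-7) × 10^5 CFU/mL in 1% DMSO, incubated at 37 °C for 16-24 h, and read by OD600. The serum effect is the MIC with serum relative to the MIC without serum.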

`CCc1cc(Nc2cc(=O)n(CCN3CCN(C(=O)c4ccccc4)CC3)c(=O)[nH]2)ccc1C` was tested, and the MIC (Enterococcus faecalis) was 10 µg/mL (≈ 21.7 µM), the MIC (Enterococcus faecium [1]) was 5 µg/mL (≈ 10.8 µM) and the MIC (Staphylococcus aureus [2]) was 10 µg/mL (≈ 21.7 µM). It also gave an MIC (Staphylococcus aureus [3]) of 10 µg/mL (≈ 21.7 µM) and an MIC (Enterococcus faecium [4]) of 5 µg/mL (≈ 10.8 µM).

`CCc1cc(Nc2cc(=O)n(CCCCCOC(C)=O)c(=O)[nH]2)ccc1C` gave an MIC (Enterococcus faecalis) of 5 µg/mL (≈ 13.4 µM), an MIC (Enterococcus faecium [1]) of 3.75 µg/mL (≈ 10 µM) and an MIC (Staphylococcus aureus [2]) of 7.5 µg/mL (≈ 20.1 µM). The Ki [5] was 68 nM, the MIC (Staphylococcus aureus [3]) was 2.5 µg/mL (≈ 6.69 µM) and the MIC (Enterococcus faecium [4]) was 3.75 µg/mL (≈ 10 µM). It also gave an MIC (Staphylococcus aureus [6]) of 5 µg/mL (≈ 13.4 µM) and an MIC (Bacillus subtilis) of 0.625 µg/mL (≈ 1.67 µM).

`CCc1cc(Nc2cc(=O)n(CCCCNCCO)c(=O)[nH]2)ccc1C` was tested, and the MIC (Enterococcus faecalis) was > 20 µg/mL, the MIC (Staphylococcus aureus [2]) was > 20 µg/mL and the Ki [5] was 28 nM. For the same compound, the MIC (Enterococcus faecium [4]) was > 20 µg/mL, the MIC (Staphylococcus aureus [6]) was > 20 µg/mL and the MIC (Bacillus subtilis) was > 20 µg/mL.

With `CCc1cc(Nc2cc(=O)n(CCCCN)c(=O)[nH]2)ccc1C.Cl` the MIC (Enterococcus faecalis) was > 20 µg/mL, the MIC (Staphylococcus aureus [2]) was 10 µg/mL and the MIC (Staphylococcus aureus [3]) was > 20 µg/mL. The MIC (Enterococcus faecium [4]) was > 20 µg/mL, the MIC (Staphylococcus aureus [6]) was 20 µg/mL and the MIC (Bacillus subtilis) was 20 µg/mL.

In the case of `CCc1cc(Nc2cc(=O)n(CCCCCCCCO)c(=O)[nH]2)ccc1C`, the MIC (Enterococcus faecium [1]) is reported as 2.5 µg/mL (≈ 6.69 µM), the MIC (Enterococcus faecium [4]) is reported as 2.5 µg/mL (≈ 6.69 µM) and the “MIC+/MIC-” value (Staphylococcus aureus [7]) is reported as 21.3.

Work on `CCc1cc(Nc2cc(=O)n(CCCCNC(=O)CCl)c(=O)[nH]2)ccc1C` yielded an MIC (Enterococcus faecalis) of 5 µg/mL (≈ 12.7 µM), an MIC (Enterococcus faecium [1]) of 5 µg/mL (≈ 12.7 µM) and an MIC (Staphylococcus aureus [2]) of 5 µg/mL (≈ 12.7 µM). It also gave an MIC (Staphylococcus aureus [3]) of 10 µg/mL (≈ 25.5 µM) and an MIC (Enterococcus faecium [4]) of 10 µg/mL (≈ 25.5 µM).

In the case of `CCc1cc(Nc2cc(=O)n(CCCCCN3CC=C(c4ccc(F)cc4)CC3)c(=O)[nH]2)ccc1C`, the MIC (Enterococcus faecalis) is reported as 7.5 µg/mL (≈ 15.3 µM), the MIC (Enterococcus faecium [1]) is reported as 5 µg/mL (≈ 10.2 µM) and the MIC (Staphylococcus aureus [2]) is reported as 7.5 µg/mL (≈ 15.3 µM). It also gave an MIC (Staphylococcus aureus [3]) of 7.5 µg/mL (≈ 15.3 µM), an MIC (Enterococcus faecium [4]) of 7.5 µg/mL (≈ 15.3 µM) and an MIC (Staphylococcus aureus [6]) of 10 µg/mL (≈ 20.4 µM).

`CCc1cc(Nc2cc(=O)n(CC(C)=O)c(=O)[nH]2)ccc1C` showed an MIC (Enterococcus faecalis) of 20 µg/mL (≈ 66.4 µM), an MIC (Enterococcus faecium [1]) of 20 µg/mL (≈ 66.4 µM) and an MIC (Staphylococcus aureus [2]) of 10 µg/mL (≈ 33.2 µM). The MIC (Staphylococcus aureus [3]) was 10 µg/mL (≈ 33.2 µM) and the MIC (Enterococcus faecium [4]) was 10 µg/mL (≈ 33.2 µM).

`CCc1cc(Nc2cc(=O)n(CCCCNS(=O)(=O)c3cccs3)c(=O)[nH]2)ccc1C` showed an MIC (Enterococcus faecalis) of 5 µg/mL (≈ 10.8 µM), an MIC (Enterococcus faecium [1]) of 5 µg/mL (≈ 10.8 µM) and an MIC (Enterococcus faecium [4]) of 2.5 µg/mL (≈ 5.4 µM). The MIC (Staphylococcus aureus [6]) was > 20 µg/mL and the “MIC+/MIC-” value (Staphylococcus aureus [7]) was 13.7.

In the case of `CCc1cc(Nc2cc(=O)n(CCCCN(CCO)CCO)c(=O)[nH]2)ccc1C`, the MIC (Enterococcus faecalis) is reported as > 20 µg/mL, the MIC (Staphylococcus aureus [2]) is reported as > 20 µg/mL and the Ki [5] is reported as 21 nM. For the same compound, the MIC (Enterococcus faecium [4]) was > 20 µg/mL, the MIC (Staphylococcus aureus [6]) was > 20 µg/mL and the MIC (Bacillus subtilis) was > 20 µg/mL.

Compound `CCc1cc(Nc2cc(=O)n(CCCCNS(=O)(=O)c3ccc(C)cc3)c(=O)[nH]2)ccc1C` has an MIC (Enterococcus faecalis) of 5 µg/mL (≈ 10.6 µM), an MIC (Enterococcus faecium [1]) of 5 µg/mL (≈ 10.6 µM) and an MIC (Staphylococcus aureus [2]) of 5 µg/mL (≈ 10.6 µM). The Ki [5] was 230 nM, the MIC (Staphylococcus aureus [3]) was > 20 µg/mL and the MIC (Enterococcus faecium [4]) was 5 µg/mL (≈ 10.6 µM). It also gave an MIC (Staphylococcus aureus [6]) of 5 µg/mL (≈ 10.6 µM) and an MIC (Bacillus subtilis) of 5 µg/mL (≈ 10.6 µM).

`CCc1cc(Nc2cc(=O)n(CCCCCCO)c(=O)[nH]2)ccc1C` was tested, and the MIC (Enterococcus faecalis) was 2.5 µg/mL (≈ 7.24 µM), the MIC (Staphylococcus aureus [3]) was 5 µg/mL (≈ 14.5 µM) and the MIC (Enterococcus faecium [4]) was 5 µg/mL (≈ 14.5 µM). For the same compound, the MIC (Staphylococcus aureus [6]) was 5 µg/mL (≈ 14.5 µM) and the “MIC+/MIC-” value (Staphylococcus aureus [7]) was 8.7.

For `CCc1cc(Nc2cc(=O)n(CCCC(=O)O)c(=O)[nH]2)ccc1C`, the MIC (Enterococcus faecalis) was > 20 µg/mL, the MIC (Enterococcus faecium [1]) was 20 µg/mL (≈ 60.4 µM) and the MIC (Staphylococcus aureus [3]) was > 20 µg/mL. The MIC (Enterococcus faecium [4]) was 20 µg/mL (≈ 60.4 µM) and the MIC (Staphylococcus aureus [6]) was 20 µg/mL (≈ 60.4 µM).

Work on `CCc1cc(Nc2cc(=O)n(CCOCCOCCO)c(=O)[nH]2)ccc1C` yielded an MIC (Enterococcus faecalis) of 10 µg/mL (≈ 26.5 µM), an MIC (Enterococcus faecium [1]) of 5 µg/mL (≈ 13.2 µM) and an MIC (Staphylococcus aureus [2]) of 10 µg/mL (≈ 26.5 µM). The MIC (Staphylococcus aureus [3]) was > 20 µg/mL and the MIC (Enterococcus faecium [4]) was 10 µg/mL (≈ 26.5 µM).

In the case of `CCc1cc(Nc2cc(=O)n(CCCCC#N)c(=O)[nH]2)ccc1C`, the MIC (Enterococcus faecalis) is reported as 2.5 µg/mL (≈ 7.66 µM), the MIC (Enterococcus faecium [1]) is reported as 5 µg/mL (≈ 15.3 µM) and the MIC (Staphylococcus aureus [3]) is reported as 5 µg/mL (≈ 15.3 µM). For the same compound, the MIC (Enterococcus faecium [4]) was 5 µg/mL (≈ 15.3 µM), the MIC (Staphylococcus aureus [6]) was 5 µg/mL (≈ 15.3 µM) and the “MIC+/MIC-” value (Staphylococcus aureus [7]) was 6.

In the case of `CCc1cc(Nc2cc(=O)n(CCO)c(=O)[nH]2)ccc1C`, the MIC (Enterococcus faecalis) is reported as 10 µg/mL (≈ 34.6 µM), the MIC (Enterococcus faecium [1]) is reported as 5 µg/mL (≈ 17.3 µM) and the MIC (Staphylococcus aureus [2]) is reported as 5 µg/mL (≈ 17.3 µM). The MIC (Staphylococcus aureus [3]) was 10 µg/mL (≈ 34.6 µM), the MIC (Enterococcus faecium [4]) was 5 µg/mL (≈ 17.3 µM) and the MIC (Staphylococcus aureus [6]) was 5 µg/mL (≈ 17.3 µM). For the same compound, the MIC (Bacillus subtilis) was < 1.25 µg/mL.

`CCc1cc(Nc2cc(=O)n(CCCC(O)CO)c(=O)[nH]2)ccc1C` (stereo unspecified) gave an MIC (Enterococcus faecalis) of 20 µg/mL (≈ 57.6 µM), an MIC (Enterococcus faecium [1]) of 10 µg/mL (≈ 28.8 µM) and an MIC (Staphylococcus aureus [2]) of 20 µg/mL (≈ 57.6 µM). For the same compound, the MIC (Staphylococcus aureus [3]) was > 20 µg/mL and the MIC (Enterococcus faecium [4]) was 20 µg/mL (≈ 57.6 µM).
